According to ChEMBL document CHEMBL5303300, “EUbOPEN Chemogenomics Library - Multiplex” (2023):
Values joined by “and” are separate entries in the source; they are usually repeats but may differ in a detail not shown here. Equal values may be shown once.

Key:
[1] = test system: HEK-293T; assay: Multiplex assay against HEK293T; format: toxicity, cell-based; settings: human, number of replicates 2
How it was run: (§1)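 Cells stained live at seeding with Hoechst33342, BioTracker Green Microtubule Cytoskeleton Dye, MitoTracker Red and Annexin V Alexa Fluor 680 were imaged on a CQ1 microscope at 37°C and 5% CO2 after compound addition. Their classification by CellPathfinder machine-learning gating ran from Hoechst high-intensity objects versus normal cells, to healthy, pyknosed or fragmented nuclei among normal cells, to mitotic or apoptotic among pyknosed cells. Tubulin, mitochondrial-mass and membrane-permeability phenotypes are per cents of healthy-nucleus cells.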

[2] = test system: U2OS; assay: Multiplex assay against U2OS; format: toxicity, cell-based; settings: human, number of replicates 2; how it was run: as §1
[3] = 24 h, 1 µM, compound concentration 1 uM
[4] = 24 h, 10 µM, compound concentration 10 uM
[5] = 48 h, 1 µM, compound concentration 1 uM
[6] = 48 h, 10 µM, compound concentration 10 uM
[7] = 12 h, 1 µM, compound concentration 1 uM
[8] = 12 h, 10 µM, compound concentration 10 uM

## CN1CCc2cc(Cl)c(O)cc2[C@@H](c2ccccc2)C1.Cl
[1]; [3]
  Population Mitotic Cells (%): 52% and 68%
  Population Normal (%): 92%
  Population Pyknosed Nuclei (%): 9% and 6%
  Population Tubulin-Different-Phenotype (%): 25% and 24%
  Total Cell Count: 778 and 975
[1]; [4]
  Population Apoptotic (%): 38% and 37%
  Population Fragmented Nuclei (%): 7% and 8%
  Population Healthy Nuclei (%): 88% and 87%
  Population Hoechst High Intensity Objects (%): 8% and 7%
  Population Membrane Permeable-Phenotype (%): 5% and 4%
  Population Mitochondria Different-Phenotype (%): 3%
  Population Mitotic Cells (%): 61% and 62%
  Population Normal (%): 91% and 92%
  Population Pyknosed Nuclei (%): 4%
  Population Tubulin-Different-Phenotype (%): 35% and 38%
  Total Cell Count: 1332 and 988
[1]; [5]
  Population Apoptotic (%): 10% and 5%
  Population Fragmented Nuclei (%): 10% and 11%
  Population Healthy Nuclei (%): 85% and 84%
  Population Hoechst High Intensity Objects (%): 8% and 9%
  Population Membrane Permeable-Phenotype (%): 3% and 6%
  Population Mitochondria Different-Phenotype (%): 1% and 0%
  Population Mitotic Cells (%): 89% and 94%
  Population Normal (%): 91% and 90%
  Population Pyknosed Nuclei (%): 3%
  Population Tubulin-Different-Phenotype (%): 10% and 14%
  Total Cell Count: 1964 and 2487
[1]; [6]
  Population Apoptotic (%): 6% and 16%
  Population Fragmented Nuclei (%): 22% and 20%
  Population Healthy Nuclei (%): 75% and 77%
  Population Hoechst High Intensity Objects (%): 9% and 10%
  Population Membrane Permeable-Phenotype (%): 10%
  Population Mitochondria Different-Phenotype (%): 0%
  Population Mitotic Cells (%): 93% and 83%
  Population Normal (%): 90% and 89%
  Population Pyknosed Nuclei (%): 2%
  Population Tubulin-Different-Phenotype (%): 20% and 21%
  Total Cell Count: 3504 and 2430
[2]; [7]
  Population Apoptotic (%): 100% and 36%
  Population Healthy Nuclei (%): 58% and 86%
  Population Hoechst High Intensity Objects (%): 0%
  Population Membrane Permeable-Phenotype (%): 0%
  Population Mitochondria Different-Phenotype (%): 0%
  Population Normal (%): 100%
  Population Pyknosed Nuclei (%): 12% and 7%
  Population Tubulin-Different-Phenotype (%): 78% and 88%
[2]; [8]
  Population Apoptotic (%): 50% and 29%
  Population Fragmented Nuclei (%): 3% and 4%
  Population Healthy Nuclei (%): 75% and 85%
  Population Hoechst High Intensity Objects (%): 0%
  Population Membrane Permeable-Phenotype (%): 0% and 2%
  Population Mitochondria Different-Phenotype (%): 0%
  Population Mitotic Cells (%): 50% and 70%
  Population Normal (%): 100% and 99%
  Population Pyknosed Nuclei (%): 21% and 9%
  Population Tubulin-Different-Phenotype (%): 55% and 80%
[2]; [3]
  Population Apoptotic (%): 28% and 33%
  Population Healthy Nuclei (%): 56% and 87%
  Population Hoechst High Intensity Objects (%): 0%
  Population Membrane Permeable-Phenotype (%): 0% and 1%
  Population Mitochondria Different-Phenotype (%): 0%
  Population Mitotic Cells (%): 71% and 66%
  Population Normal (%): 100%
  Population Pyknosed Nuclei (%): 15% and 7%
  Population Tubulin-Different-Phenotype (%): 88% and 92%
[2]; [4]
  Population Apoptotic (%): 50% and 58%
  Population Fragmented Nuclei (%): 5% and 3%
  Population Healthy Nuclei (%): 85% and 87%
  Population Hoechst High Intensity Objects (%): 0%
  Population Membrane Permeable-Phenotype (%): 1%
  Population Mitochondria Different-Phenotype (%): 0%
  Population Mitotic Cells (%): 50% and 41%
  Population Normal (%): 100% and 99%
  Population Pyknosed Nuclei (%): 10% and 8%
  Population Tubulin-Different-Phenotype (%): 75% and 81%
[2]; [5]
  Population Apoptotic (%): 54% and 50%
  Population Fragmented Nuclei (%): 8% and 3%
  Population Healthy Nuclei (%): 73% and 92%
  Population Hoechst High Intensity Objects (%): 1% and 0%
  Population Membrane Permeable-Phenotype (%): 2% and 1%
  Population Mitochondria Different-Phenotype (%): 2% and 0%
  Population Mitotic Cells (%): 45% and 50%
  Population Normal (%): 98% and 100%
  Population Tubulin-Different-Phenotype (%): 80% and 90%
[2]; [6]
  Population Apoptotic (%): 50% and 53%
  Population Fragmented Nuclei (%): 11% and 3%
  Population Healthy Nuclei (%): 79% and 88%
  Population Hoechst High Intensity Objects (%): 0%
  Population Membrane Permeable-Phenotype (%): 0% and 2%
  Population Mitochondria Different-Phenotype (%): 1% and 0%
  Population Mitotic Cells (%): 50% and 46%
  Population Normal (%): 100%
  Population Pyknosed Nuclei (%): 9% and 7%
  Population Tubulin-Different-Phenotype (%): 87%
